The values below come from publication PMC5850608 (Molecular Biology and Evolution, 2017).

In one assay the target is T1, EsemOR3 (Eriocrania semipurpurella, UniProt A0A2H4NT95).
T1 sequence (A0A2H4NT95 1-441): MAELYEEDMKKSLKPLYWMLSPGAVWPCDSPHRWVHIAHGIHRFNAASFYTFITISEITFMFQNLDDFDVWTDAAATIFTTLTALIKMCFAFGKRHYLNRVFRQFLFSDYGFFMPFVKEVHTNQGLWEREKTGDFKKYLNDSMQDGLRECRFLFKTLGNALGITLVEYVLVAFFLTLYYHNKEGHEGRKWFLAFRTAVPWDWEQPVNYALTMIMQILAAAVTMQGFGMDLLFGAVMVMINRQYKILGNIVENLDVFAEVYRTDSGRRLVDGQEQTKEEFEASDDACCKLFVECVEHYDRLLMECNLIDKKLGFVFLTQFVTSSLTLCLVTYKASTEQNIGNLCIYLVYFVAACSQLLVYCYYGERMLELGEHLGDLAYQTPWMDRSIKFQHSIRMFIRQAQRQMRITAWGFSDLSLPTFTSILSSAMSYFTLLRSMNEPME
T1 sequence (A0A2H4NT96 1-482 partner): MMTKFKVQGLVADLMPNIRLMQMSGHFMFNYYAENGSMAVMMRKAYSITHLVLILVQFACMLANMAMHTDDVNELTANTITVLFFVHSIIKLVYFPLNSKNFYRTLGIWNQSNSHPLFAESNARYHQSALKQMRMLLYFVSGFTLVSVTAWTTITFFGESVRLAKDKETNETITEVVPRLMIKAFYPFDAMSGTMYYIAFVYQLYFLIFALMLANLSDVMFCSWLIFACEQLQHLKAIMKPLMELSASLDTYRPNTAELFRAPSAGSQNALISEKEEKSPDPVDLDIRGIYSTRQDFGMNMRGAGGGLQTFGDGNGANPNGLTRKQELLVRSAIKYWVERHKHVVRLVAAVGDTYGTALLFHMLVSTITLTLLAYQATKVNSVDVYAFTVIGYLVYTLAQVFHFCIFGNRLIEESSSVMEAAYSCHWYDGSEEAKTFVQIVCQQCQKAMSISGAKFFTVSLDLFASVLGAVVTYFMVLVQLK
The assay can be described thus: Fluorescent calcium assay, HEK293 cells expressing EsemOrco and EsemOR3. It counts as cell-based. As to conditions: for Response of EsemOR3-expressing cells in screening: compounds screened at 30 µM. In outline:
(§1)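 Inducible TREx HEK293 cells stably carry Myc-tagged Orco plus V5-tagged receptor; non-induced wells serve as control. Cells loaded 30 min RT with 1 µM Fluo4-AM, 0.2% pluronic, in DPBS (Ca2+, Mg2+, 1 mM probenecid, pH 7.1); fluorescence read 1 min after ligand. Screen at 30 µM; dose–response from 150 µM, 1/2 dilutions; Orco agonist 50 µM; 0.5% DMSO vehicle. Triplicate wells, three experiments; EC50 (95% CI) by nonlinear fit.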

The next assay concerns the target T2, EsemOR5 (Eriocrania semipurpurella, UniProt A0A2H4NTA6).
T2 sequence (A0A2H4NTA6 1-419): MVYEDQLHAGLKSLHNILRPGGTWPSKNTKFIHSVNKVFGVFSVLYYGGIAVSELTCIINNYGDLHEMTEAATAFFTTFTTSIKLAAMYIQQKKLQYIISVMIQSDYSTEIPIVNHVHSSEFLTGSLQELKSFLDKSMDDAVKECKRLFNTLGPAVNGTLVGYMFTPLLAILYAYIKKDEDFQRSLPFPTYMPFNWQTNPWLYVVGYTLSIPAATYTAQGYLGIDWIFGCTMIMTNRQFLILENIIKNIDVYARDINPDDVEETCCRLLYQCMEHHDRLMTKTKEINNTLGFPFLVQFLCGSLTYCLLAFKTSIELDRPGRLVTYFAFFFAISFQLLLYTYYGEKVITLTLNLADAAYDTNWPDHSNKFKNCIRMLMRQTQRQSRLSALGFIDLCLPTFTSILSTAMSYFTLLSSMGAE
T2 sequence (A0A2H4NT96 1-482 partner): T1 sequence (A0A2H4NT96 1-482 partner)
The assay can be described thus: Fluorescent calcium assay, HEK293 cells expressing EsemOrco and EsemOR5. It counts as cell-based. Particulars: for Response of EsemOR5-expressing cells in screening: compounds screened at 30 µM. In outline:
as §1

The next assay has as its system E. semipurpurella males. As to conditions: cited from earlier work; for Attraction of E. semipurpurella: sex pheromone components, males but not females, ref Larsson etal. 2002; for Effect on male sex pheromone attraction: ref Kozlov etal. 1996.
The test system of the next assay is E. sangii. Particulars: ref Kozlov etal. 1996; cited from earlier work.
The subject of the next assay is EsemOR4. The assay is described as follows: Fluorescent calcium assay, HEK293 cells expressing EsemOrco and EsemOR4. It counts as cell-based, Eriocrania semipurpurella. As to conditions: EsemOrco + EsemOR4 cell line, 50 μM, induced cells. In outline: as §1
In another assay the target is T3, EsemOR1 (Eriocrania semipurpurella, UniProt A0A2H4NTA3).
T3 sequence (A0A2H4NTA3 1-412): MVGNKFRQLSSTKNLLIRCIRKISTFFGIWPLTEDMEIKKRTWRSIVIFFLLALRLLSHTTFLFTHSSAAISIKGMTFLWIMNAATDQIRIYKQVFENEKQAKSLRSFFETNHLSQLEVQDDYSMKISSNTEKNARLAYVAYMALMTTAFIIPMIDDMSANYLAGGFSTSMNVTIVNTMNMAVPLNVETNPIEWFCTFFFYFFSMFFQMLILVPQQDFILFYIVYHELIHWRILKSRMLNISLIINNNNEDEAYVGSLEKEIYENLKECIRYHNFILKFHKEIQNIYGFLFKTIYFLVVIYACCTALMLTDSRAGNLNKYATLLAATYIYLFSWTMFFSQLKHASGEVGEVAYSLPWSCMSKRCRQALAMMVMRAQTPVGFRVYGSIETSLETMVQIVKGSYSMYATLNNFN
T3 sequence (A0A2H4NT96 1-482 partner): T1 sequence (A0A2H4NT96 1-482 partner)
The assay can be described thus: Fluorescent calcium assay, HEK293 cells expressing EsemOrco and EsemOR1. It counts as cell-based. In outline:
as §1

The test system of the next assay is EsemOR6. The assay can be described thus: Fluorescent calcium assay, HEK293 cells expressing EsemOrco and EsemOR6. It counts as cell-based, Eriocrania semipurpurella. As to conditions: EsemOrco + EsemOR6 cell line, 50 μM, induced cells. The procedure, abridged: as §1

“Also recorded” adds a separate entry of the source.

`CCCCCCCCC(C)O` (stereo not shown) [2-Decanol]: the “Response of EsemOR3-expressing cells in screening” value at EsemOR3 (induced cells) is “responded to a lesser extent”.

Take `CCCCCCC(C)O` (stereo not shown) [2-Octanol]: on EsemOR5 (induced cells), the “Response of EsemOR5-expressing cells in screening” value is reported as “responded”. The “Response of EsemOR3-expressing cells in screening” value at EsemOR3 (induced cells) is given as “responded to a lesser extent”.

On to `CCCCCCC(C)=O` [2-Octanone], for which the “Response of EsemOR5-expressing cells in screening” value at EsemOR5 (induced cells) is “responded”. In addition, on EsemOR3 (induced cells), the “Response of EsemOR3-expressing cells in screening” value is “responded to a lesser extent”.

`CCCCCC(O)CC` (stereo not shown) [3-Octanol]: the “Response of EsemOR3-expressing cells in screening” value on EsemOR3 (induced cells) is reported as “responded to a lesser extent”.

Regarding `CC/C=C\CCC[C@@H](C)O` [(2R, 6Z)-6-nonen-2-ol, (2R,6Z)-6-Nonen-2-ol], at EsemOR5 (induced cells), the “Response of EsemOR5-expressing cells in screening” value was “Weaker responses”. Besides, in the assay on E. semipurpurella males, the “Attraction of E. semipurpurella” value is “attractive to males”. Moreover, the “Response of EsemOR3-expressing cells in screening” value at EsemOR3 (induced cells) was “less so”.

For the molecule `CC/C=C\CCC[C@H](C)O` [(2S,6Z)-6-Nonen-2-ol], the “Response of EsemOR5-expressing cells in screening” value at EsemOR5 (induced cells, listed as (2 S, 6Z)-6-nonen-2-ol) is “activated the OR”. Besides, the “Attraction of E. semipurpurella” value in the assay with E. semipurpurella males is “attractive to males”. In addition, the EC50 (as a rule, the concentration needed to bring the measured effect to its halfway point) on EsemOR3 was 0.56 µM. Further, the “Response of EsemOR3-expressing cells in screening” value at EsemOR3 (induced cells) is listed as “responded most strongly”.

As to `CCC/C=C/COC(C)=O` [(E)-2-Hexenyl acetate], the “Response of EsemOR5-expressing cells in screening” value on EsemOR5 (induced cells) is on record as “responded”.

Take `CC(C)=CCC[C@@H](C)O` [(R)-6-methyl-5-hepten-2-ol, (R)-6-Methyl-5-hepten-2-ol]: on EsemOR3 (induced cells), the “Response of EsemOR3-expressing cells in screening” value was “responded to a lesser extent”.

For `CCCCC[C@H](C)O` [(S)-Heptan-2-ol], at EsemOR3 (induced cells), the “Response of EsemOR3-expressing cells in screening” value was “less so; also recorded: responded to some extent”.

For the molecule `CCCCCCC[C@H](C)O` [(S)-Nonan-2-ol], at EsemOR5 (induced cells), the “Response of EsemOR5-expressing cells in screening” value is “Weaker responses”. Moreover, the “Response of EsemOR3-expressing cells in screening” value at EsemOR3 (induced cells) is recorded as “less so”.

`CC/C=C\CCOC(C)=O` [(Z)-3-Hexenyl acetate]: the “Response of EsemOR5-expressing cells in screening” value on EsemOR5 (induced cells) is “responded”. Besides, the “Response of EsemOR3-expressing cells in screening” value on EsemOR3 (induced cells) is listed as “responded to a lesser extent”.

Consider `CC/C=C\CCCC(C)=O` [(Z)-6-Nonen-2-one], for which the EC50 at EsemOR5 came to 0.43 µM. For the same molecule, the “Response of EsemOR5-expressing cells in screening” value on EsemOR5 (induced cells) is listed as “responded most strongly”. Moreover, the “Effect on male sex pheromone attraction” value with E. semipurpurella males (E. semipurpurella) is recorded as “antagonize male sex pheromone attraction”. Further, on EsemOR3 (induced cells), the “Response of EsemOR3-expressing cells in screening” value was “less so; also recorded: responded to some extent”. The “Behavioural effect in E. sangii” value with E. sangii is “antagonist”.

As to `CCCCCCOC(C)=O` [Hexyl acetate], the “Response of EsemOR5-expressing cells in screening” value at EsemOR5 (induced cells) was “responded”.

As to `CCCCCCCC(C)=O` [Nonan-2-one], the “Response of EsemOR5-expressing cells in screening” value at EsemOR5 (induced cells) is reported as “Weaker responses”. The “Effect on pheromone attraction” value with E. semipurpurella males (E. semipurpurella, low concentration, ref Larsson etal. (2002)) is reported as “increases pheromone attraction”. Moreover, the “Effect on male sex pheromone attraction” value with E. semipurpurella males (E. semipurpurella) is recorded as “antagonize male sex pheromone attraction”. Moreover, at EsemOR3 (induced cells), the “Response of EsemOR3-expressing cells in screening” value was “less so; also recorded: more weakly”.

For `CCc1ccc(NC(=O)CSc2nnc(-c3cccnc3)n2CC)cc1` [VUAA1], the “Response to Orco agonist (positive control)” value is “elicited responses in induced cells” in the assay with EsemOR4; “elicited responses in induced cells” on EsemOR5 (EsemOrco + EsemOR5 cell line, 50 μM, induced cells); “elicited responses in induced cells” at EsemOR3 (EsemOrco + EsemOR3 cell line, 50 μM, induced cells); “elicited responses in induced cells” at EsemOR1 (EsemOrco + EsemOR1 cell line, 50 μM, induced cells); “elicited responses in induced cells” in the assay with EsemOR6.

Regarding `C=C1CC/C=C(\C)CC[C@@H]2[C@@H]1CC2(C)C` [β-caryophyllene, β-Caryophyllene], the EC50 on EsemOR1 turned out to be 2.43 µM. Also, on EsemOR1 (induced cells, compounds screened at 30 µM), the “Response of EsemOR1-expressing cells in screening” value was “responded”.
